This note sets out measurements from ChEMBL document CHEMBL1146983, “The design and synthesis of human branched-chain amino acid aminotransferase inhibitors for treatment of neurodegenerative diseases” (Bioorg Med Chem Lett, 2006).

SMILES strings stand for the structures. pIC50: −log10 of the molar value.

In the test the target is T1, Branched-chain-amino-acid aminotransferase, cytosolic (Homo sapiens, UniProt P54687).
T1 sequence (P54687 whole entry): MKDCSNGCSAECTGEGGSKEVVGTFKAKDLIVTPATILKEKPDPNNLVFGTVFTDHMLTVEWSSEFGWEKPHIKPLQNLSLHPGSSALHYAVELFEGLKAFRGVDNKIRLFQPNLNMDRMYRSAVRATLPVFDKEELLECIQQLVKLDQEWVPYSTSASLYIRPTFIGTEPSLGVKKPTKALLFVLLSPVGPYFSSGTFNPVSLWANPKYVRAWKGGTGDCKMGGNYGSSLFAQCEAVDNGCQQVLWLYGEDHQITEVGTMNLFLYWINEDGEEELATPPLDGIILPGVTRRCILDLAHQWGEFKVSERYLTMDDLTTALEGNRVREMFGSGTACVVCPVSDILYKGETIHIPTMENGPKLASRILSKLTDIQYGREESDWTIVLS
The test can be described thus: Inhibition of human BCATc. Summed up:
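Recombinant hBCATc (E. coli-expressed, purified; 50-100 nM) coupled to saturating purified bovine liver GDH. Mix: 25 mM NaPi pH 7.8, 0.75 mM L-leucine, 0.5 mM α-ketoglutarate, 10 μM pyridoxal phosphate, 1 mM NAD+, 4 mM ADP, 2 mM DTT, 12.5 mM EDTA, 1% DMSO final. 37 °C; A340 read over 20 min. IC50 from 8 to 10 point curves.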
For `O=C(NNS(=O)(=O)c1ccccc1)c1cc2ccccc2o1`, the negative logarithm of the IC50 (pIC50) is 4.74.
Next, `O=C(NNS(=O)(=O)c1cccc(Cl)c1)c1cccc2c1oc1ccccc12`: less than 4.46.
Next, `Cc1ccccc1S(=O)(=O)NNC(=O)c1ccc2oc3ccccc3c2c1`: 5.49.
In the case of `O=C(NNS(=O)(=O)c1ccccc1)c1ccc2oc3ccccc3c2c1` it was 5.63; in that of `O=C(NNS(=O)(=O)c1ccccc1)c1cc2cc(Cl)ccc2o1`, 5.38.
On to `O=C(NNS(=O)(=O)c1ccccc1)c1cc2cc(Br)ccc2[nH]1`, for which the pIC50 was 4.82.
In the case of `Cc1ccccc1S(=O)(=O)NNC(=O)c1cc2cc(Cl)ccc2[nH]1` it was 5.94; in that of `O=C(NNS(=O)(=O)c1ccccc1)c1cc2ccccc2[nH]1`, 4.44.
Next, `O=C(NNS(=O)(=O)c1ccccc1)c1cc2cc(Br)ccc2o1`: 5.60.
Next, `COc1ccc2[nH]c(C(=O)NNS(=O)(=O)c3ccccc3)cc2c1`: 4.25.
As for `O=C(NNS(=O)(=O)c1ccccc1)c1cnc2ccccc2c1`, the negative logarithm of the IC50 (pIC50) is 4.48.
In the case of `Cc1cccc(S(=O)(=O)NNC(=O)c2cc3cc(Cl)ccc3o2)c1` it was 5.92.
In the case of `O=C(NNS(=O)(=O)c1ccccc1Cl)c1cc2cc(Cl)ccc2o1` it was 5.24.
Next, `O=C(NNS(=O)(=O)c1ccccc1)c1ccc2ncccc2c1`: 4.88; `Cc1cccc(S(=O)(=O)NNC(=O)c2cccc3c2oc2ccccc23)c1`: 5.55.
